For 72 molecules, cytotoxicity results are on record in ChEMBL document CHEMBL4513216, “Probing the Open Global Health Chemical Diversity Library for Multistage-Active Starting Points for Next-Generation Antimalarials” (ACS Infect Dis, 2020).

A short description of the series: Toxicity liver stage against HepG2, at 10uM. The note with it: human, HepG2-A16-CD81EGFP cells; read-out: INHIBITION
It is filed as cell-based. On the set-up: test concentration 10 uM, cell line HepG2-A16-CD81EGFP. The method, boiled down: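 Uninfected HepG2-A16-CD81EGFP cells, 3 × 10^3 per well, 1536-well, plated on prespotted compound at 10 μM final, parasite-free screening media added to match infected plates; puromycin 10 μM positive, DMSO 0.5% negative; run in parallel with 48 h PbLuc assay at 37 °C, 5% CO2; viability by CellTiter-Glo luminescence, normalized to controls.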

Consider `COc1c(CNCc2ccnc(N(C)C)c2)c(C(C)C)nn1C`, for which the cytotoxicity at 10 µM was -6.3%.
Under `CC(NC1CCN(CC(=O)N(C)C)CC1)c1cnn(C(C)C)c1` (configuration not stated) stands -0.54%; under `O=C(C1CC(c2ccccc2)=NO1)N1CCCCc2ccccc21` (configuration not stated), 3.17%; under `Cc1nn(C)cc1CNC(=O)c1cn(CCC2CCCCN2)nn1` (configuration not stated), -6.15%.
The figure for `CN(Cc1cn[nH]c1-c1ccc(F)cc1)C(=O)CCC1CC1` is 9.12%.
Under `CC(C)(C)CCS(=O)(=O)NCCc1csc(N2CCCC2)n1` stands 8.37%; under `COCCCn1cnnc1CNc1cc(C)nc2ccnn12`, -7.79%.
`CC(=O)N1N=C(c2cccs2)OC1C(=O)Nc1ccccc1` (configuration not stated): the cytotoxicity at 10 µM is -5.58%.
For `CCn1ccnc1CN1CCN(CCC(=O)NC(C)(C)C)CC1C` (configuration not stated), the cytotoxicity at 10 µM is -15.8%.
The figure for `Cc1cc(C)n(CCC(=O)N2CCC(c3nc(C)no3)CC2)n1` is 23.3%; for `Clc1snnc1CN1CCOC(CNc2cccnn2)C1` (configuration not stated) it is -11%.
As for `Cc1occc1C(=O)N1CCc2ncnc(-c3cnn(C)c3)c2CC1`, the cytotoxicity at 10 µM is -4.77%.
Turning to `Cc1nc(CNC(=O)Nc2cc(F)ccc2OC(F)F)no1`, the cytotoxicity at 10 µM was determined as 0.311%.
With `CC(CN1CCC(CCO)CC1)n1cnc2ccccc21` (configuration not stated), the cytotoxicity at 10 µM came to 5.34%.
As to `Cc1nc(CNC(=O)c2cc(Cn3ccnc3C(C)C)[nH]n2)sc1C`, the cytotoxicity at 10 µM stood at 2.99%.
Under `O=C(NCC1CCOCC1)[C@H]1C[C@@H]2CCN(Cc3ccncc3)C[C@@H]2O1` stands -14.1%; under `COc1ccc(C(=O)NCCc2nnc3ccccn23)c(OC)c1`, 9.6%; under `C[C@]1(O)CCN(Cc2nccs2)C[C@@H]1Oc1cccc(F)c1`, -0.779%.
The figure for `CC(=O)N(C)Cc1nn(C)c2c1CN(Cc1ccsc1)C2` is -134%.
Regarding `COCCc1noc(CN2CCN(CC(O)c3ccccc3)CC2)n1` (configuration not stated), the cytotoxicity at 10 µM amounted to 2.67%.
Under `N#Cc1ccsc1N1CCC(Sc2ccncc2)C1=O` (configuration not stated) stands -15.7%; under `O=C(NCc1cccnc1-n1cncn1)c1cc(Cl)ccn1`, -3.76%; under `CCN(C1CCN(C(=O)c2cccc(Cl)c2)CC1)S(C)(=O)=O`, 0.209%.
For the molecule `CN(Cc1cccnc1)Cc1cncc2c1CCN(c1ccccn1)C2`, the cytotoxicity at 10 µM was -108%.
For the molecule `O=C(Cn1cccn1)Nc1ccc(N2CCCCC2)cc1`, the cytotoxicity at 10 µM is 0.955%.
For `COc1ccc(-c2cc(CNc3ncnc4c3CCNCC4)no2)cc1`, the cytotoxicity at 10 µM came out at 13.1%.
Consider `Cc1cc(F)ccc1CCNC(=O)NCC(C)N1CCOCC1` (configuration not stated), for which the cytotoxicity at 10 µM is -1.35%.
The figure for `CS(=O)(=O)N1CCC(CNc2cc(Cl)ccc2C#N)CC1` is 14.9%; for `NCC1CN(c2nc(-c3cccnc3)nc3c2CCNCC3)CCO1` (configuration not stated) it is -17.6%; for `O=c1cc(Cn2ccnc2)nc2n1CCCN(S(=O)(=O)C1CC1)C2` it is 7.95%.
Under `N#Cc1cccc(S(=O)(=O)NC2CCN(Cc3ccccc3)C2=O)c1` (configuration not stated) stands -7.18%; under `Cc1nc(CN2CCCC2Cn2ccnc2C(C)C)nc2ccccc12` (configuration not stated), -56.8%; under `CCCOC1CCCN(c2ccnc(C(=O)NCc3ccco3)c2)C1` (configuration not stated), 5.58%.
Under `Cc1cccc(N2CCC3(CCCC(=O)N3)CC2)n1` stands -3.8%.
On to `CCS(=O)(=O)N(C)C(=O)c1cc(C)n(-c2cccc(OC)c2)c1C`, for which the cytotoxicity at 10 µM was -2.35%.
Under `COc1cc(-c2nccn2CCn2cccn2)cc2c1OCO2` stands -3.81%; under `Cc1ncc(CN2CCc3c(nc(-c4ccccn4)[nH]c3=O)C2)n1C`, -30.1%; under `CC(=O)Nc1ccc(C(=O)N2CCOc3nc(C)ccc32)cc1`, 2.81%.
For `CN(Cc1ccc(Cl)cc1)S(=O)(=O)N(C)Cc1cnn(C)c1`, the cytotoxicity at 10 µM is 16.5%.
Take `CC(CNC(=O)Nc1cn[nH]c1)N1CCc2ccccc2C1` (configuration not stated): the cytotoxicity at 10 µM was -0.289%.
`CC(=O)N1CCN(CCNC(=O)NC(C)Cn2ccnc2)CC1` (configuration not stated): the cytotoxicity at 10 µM was 5.74%.
As for `Cc1nn(C)c(N(C)C)c1CNCc1cccc(CN(C)C(C)C)c1`, the cytotoxicity at 10 µM worked out at 11.4%.
Under `O=C(O)c1cc(S(=O)(=O)N2CCOc3ccccc32)ccc1F` stands -2.94%; under `C[C@@H]1CN(C2(C(=O)N3CCOCC3)Cc3ccccc3C2)C[C@H](C)O1`, 1.12%.
Take `CN(C)C(=O)CN1CCCC1c1nccnc1Nc1ccccn1` (configuration not stated): the cytotoxicity at 10 µM is -15%.
As to `OCCOc1ccc(NCc2cccnc2)cn1`, the cytotoxicity at 10 µM worked out at 1.04%.
Under `COc1cc(OC)cc(C2(O)CCN(Cc3nc(C)c(C)o3)CC2)c1` stands -7.06%; under `CC(=O)N1CCN2C[C@H](CO)[C@@H](c3ccccc3)[C@H]2C1`, 3.54%.
The figure for `CC(C)(C)n1ncc2c1CCCC2NCc1cccc(C(N)=O)c1` (configuration not stated) is -0.25%; for `CCOc1ccc(NC(=O)N2CCOC(C(N)=O)C2)cc1C` (configuration not stated) it is -140%; for `COCC(=O)NCCc1ccc(Cl)s1` it is 13.4%.
Under `COCC1CN(Cc2ccccn2)Cc2nn(C)cc21` (configuration not stated) stands -87.5%.
For `O=C(NCc1ccc(CN2CCCC2)cc1)NCc1ccon1`, the cytotoxicity at 10 µM was -0.145%.
Under `CCC(C)NC(=O)N1CCCn2cnc(CO)c2C1` (configuration not stated) stands -9.35%; under `Cc1ccc(C(=O)N2CCCc3c(c(=O)n(C)n3C)C2)o1`, 5.92%.
As to `CN(C)C(=O)N1C[C@H]2CN(Cc3cccc(F)c3)C(=O)[C@H]2C1`, the cytotoxicity at 10 µM turned out to be 4.61%.
With `O=C(NCC(O)c1ccccc1Cl)c1cccc(-n2cnnn2)c1` (configuration not stated), the cytotoxicity at 10 µM is -15.6%.
The figure for `CC(C)NC(=O)c1cc(-c2ccc(S(C)(=O)=O)cc2)nc2c1cnn2C` is 4.21%; for `Cc1cc(CN(C)C(=O)C2CCCN(C(=O)c3ccc(Cl)cc3)C2)no1` (configuration not stated) it is -15.6%.
The figure for `Cc1nccnc1C1CCN(C2CCCC2O)CC1` (configuration not stated) is -1.35%; for `COC(CNC(=O)c1ccoc1)c1cccc(Cl)c1` (configuration not stated) it is 3.3%; for `O=C(CO)N1CCC(c2cncc(-c3cccc(Cl)c3)n2)CC1` it is -0.105%.
Under `Cc1nn(C)c2cnn(CC(=O)NCc3ccccc3F)c12` stands 7.8%; under `CCCS(=O)(=O)N1CCO[C@H]2[C@@H](Oc3cccnc3)CC[C@@H]21`, -3.15%; under `CCOc1cc(NC(=O)N2CCC3(CCOCC3)C2)ccc1C`, 2.89%.
Take `Cc1csc(-c2cccc(NC(=O)N3CCOCC3)c2)n1`: the cytotoxicity at 10 µM is -6.35%.
Under `CCCc1nc(C)c(C(=O)NC2CCN(c3ncccn3)CC2)s1` stands 16.7%; under `CNc1nc(C)c(C(=O)N2CCCCC2CCc2ccccc2)s1` (configuration not stated), 2.24%; under `Cc1cccc(N2CCCC2c2nc(C)ncc2CN(C)C)n1` (configuration not stated), -2.17%.
Turning to `O=C(Cc1cnn(-c2ccccc2)n1)NC(C1CC1)C1CC1`, the cytotoxicity at 10 µM was -9.66%.
For the molecule `CCOCc1cc(CN2CCn3c(CO)nnc3C2)ccc1OC`, the cytotoxicity at 10 µM is -37.2%.
The figure for `COCCC(=O)N1C[C@H]2CN(Cc3cccc(C)c3)C(=O)[C@H]2C1` is 2.05%.
